Bioassay records from PubChem BioAssay.
The list is not random: actives were taken first. Their share in the collection is about 4%.
Mdm2-MdmX inh = inhibitors of human Mdm2-MdmX association, primary screen, cell-based, luminescence, split luciferase, SaOS-2, uHTS. SaOS-2 split-luciferase Mdm2/MdmX complementation. actives 3% (n = 330,000). Protein Mdm4 (Homo sapiens) + E3 ubiquitin-protein ligase Mdm2 (Homo sapiens), …. inhibition, % at 8 µM;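 active means inhibition of at least 50% at 8 µM in the primary screen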
Target sequence (O15151 whole entry, looked up): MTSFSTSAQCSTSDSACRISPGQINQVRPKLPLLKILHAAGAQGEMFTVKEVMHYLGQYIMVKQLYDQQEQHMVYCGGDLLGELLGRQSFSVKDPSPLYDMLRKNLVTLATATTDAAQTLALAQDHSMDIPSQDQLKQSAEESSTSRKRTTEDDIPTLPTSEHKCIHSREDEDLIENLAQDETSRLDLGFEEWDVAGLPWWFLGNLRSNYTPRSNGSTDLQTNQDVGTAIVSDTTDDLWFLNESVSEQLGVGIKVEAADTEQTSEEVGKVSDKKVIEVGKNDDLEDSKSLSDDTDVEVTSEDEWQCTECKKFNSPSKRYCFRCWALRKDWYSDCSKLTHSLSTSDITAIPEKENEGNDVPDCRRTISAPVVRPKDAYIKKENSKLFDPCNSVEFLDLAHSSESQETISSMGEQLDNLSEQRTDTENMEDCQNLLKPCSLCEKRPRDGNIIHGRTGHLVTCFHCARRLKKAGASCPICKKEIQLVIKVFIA
Target sequence (Q00987 whole entry, looked up): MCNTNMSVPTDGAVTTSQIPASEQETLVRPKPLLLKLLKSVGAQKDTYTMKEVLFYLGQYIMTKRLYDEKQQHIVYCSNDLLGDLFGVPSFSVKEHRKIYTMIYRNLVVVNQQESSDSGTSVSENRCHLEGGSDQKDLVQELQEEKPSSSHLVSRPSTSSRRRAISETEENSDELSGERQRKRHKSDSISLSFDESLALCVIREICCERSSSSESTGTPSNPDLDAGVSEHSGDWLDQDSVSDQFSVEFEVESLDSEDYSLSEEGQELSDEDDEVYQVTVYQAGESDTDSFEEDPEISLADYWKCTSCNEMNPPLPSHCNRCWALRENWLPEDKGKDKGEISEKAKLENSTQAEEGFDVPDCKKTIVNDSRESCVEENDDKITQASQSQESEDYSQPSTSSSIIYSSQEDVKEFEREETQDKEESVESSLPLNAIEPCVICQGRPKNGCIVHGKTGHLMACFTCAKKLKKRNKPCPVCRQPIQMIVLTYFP
Exocytosis inh = LAMP-1 surface exposure blockers, TALL-104 cells – cell-based, flow cytometry, MLPCN library, primary screen; TALL-104 LAMP-1 surface exposure; cells stimulated with thapsigargin and PMA; inhibition, % at 10 µM; actives 0.66% (n = 360,000); AID 651702, 2012;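 active means inhibition above about 55%, limit read from the data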
XBP1 UPR activ = activators of adaptive XBP1 UPR arm, primary screen, cell-based, CHO-XBP1 luciferase reporter, luminescence, uHTS; actives 0.33% (n = 330,000); activation, % at 20 µM; IRE1-XBP1 UPR activation; percent of tunicamycin response, DMSO as zero;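 active means versus positive control, 20 µM dose yields 30% or more activation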;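 further: 100% = tunicamycin at 10 µg/mL and 0% = DMSO only wells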
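assay system = CHO-XBP1 luciferase reporter cells | amount = 1000 cells/well | buffer or medium = F12 plus 10% FBS | compound dosing = single point, 20 µM final compound, 1% DMSO | incubation = 16-18 h cell attachment at 37 °C, then 6 h compound exposure | detection = Steady-Glo luminescence read | controls = tunicamycin 10 µg/mL and vehicle-only wells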
CHOP UPR activ = activators of apoptotic CHOP UPR arm, primary screen, cell-based, CHO-CHOP luciferase reporter, luminescence, uHTS; activation, % at 10 µM; AID 449763, 2010; UPR activation; percent of tunicamycin response over DMSO baseline; actives 0.34% (n = 330,000);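 active means at 10 µM dose, activation of 40% or more, normalized to positive control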;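 further: 100% = tunicamycin at 10 µg/mL and 0% = DMSO alone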
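measured by = luciferase luminescence | assay system = CHO-CHOP cells, stable luciferase reporter of PERK-eIF2a-CHOP signalling | amount = 500 reporter cells seeded per well | timing = 6 h compound exposure at 37 °C after overnight seeding | controls = positive tunicamycin 10 µg/mL, negative DMSO alone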
ABHD5 PLIN5 PPI = ABHD5-PLIN5 interaction inhibitors, primary screen, cell lysate, split luciferase complementation, luminescence | Perilipin-5 (Homo sapiens) + 1-acylglycerol-3-phosphate O-acyltransferase ABHD5 (Homo … | Split G. princeps luciferase complementation, 4 h | inhibition, % at 4 µM | actives 0.78% (n = 360,000) | AID 602281, 2012;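 active means inhibition above the mean inhibition across every tested compound plus 3 SD, cut at about 22% in these data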;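 further: 0% = DMSO only wells and the 100% control is not disclosed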
Mdm2 MdmX conf = Mdm2-MdmX complex disruptors, retested hits, confirmation, luminescence, single concentration; shares compounds with Mdm2-MdmX inh; actives 55% (n = 10,000); inhibition, % at 8 µM; Mdm2-MdmX binding, luminescent assay; in the data active means inhibition above about 40%
FLuc counter = full-length luciferase signal inhibition, confirmation, counter-screen for Mdm2/MdmX interaction inhibitor project, cell-based, single concentration, SaOS-2; shares compounds with Mdm2-MdmX inh; SaOS-2 full-length luciferase counterscreen, luminescence; actives 77% (n = 6,200); inhibition, % at 8 µM;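 active means mean inhibition at 8 µM reaching about 37%, which flags the compound as non-specific, limit read from the data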;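 further: p53-null SaOS-2 cells with luciferase driven by a doxycycline-inducible promoter; compound on cells about two nights before reading with doxycycline added after day one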
* marks the source's active call; other numbers are inactive results; x = no result shown.

SMILES	Mdm2-MdmX inh	Exocytosis inh	XBP1 UPR activ	CHOP UPR activ	ABHD5 PLIN5 PPI	Mdm2 MdmX conf	FLuc counter
CC(=O)N=c1c(C#N)cc2c(=O)n3cccc(C)c3nc2n1CCCOC(C)C	2	-2	-4	0	2	x	x
O=S(=O)(Nc1cccc2nsnc12)c1ccccc1	14	3	6	0	-5	x	x
CCOC(=O)c1cc(C#N)c(SC)nc1C	5	-2	4	0	7	x	x
CCOC(=O)c1c(C)[nH]c(C)c1C(=O)CSc1nc2ccccc2c(=O)n1-c1ccc(CC)cc1	56*	1	7	11	-2	37	96*
COc1cccc2sc(N(CCCN(C)C)C(=O)c3ccc(S(=O)(=O)N4CCCc5ccccc54)cc3)nc12	80*	26	6	4	18	28	x
COc1ccc(C2CC(c3ccccc3)=NN2C(=O)COC(=O)c2cccc(O)c2)cc1 (centres undefined)	55*	14	4	3	-9	-7	x
C=C(C)CSc1nnc(-c2cccc(Cl)c2)n1N	-12	2	4	1	-5	x	x
COCCCn1c2nc3ccccc3nc2c2c(=O)n(Cc3ccc(Cl)cc3)cnc21	33	1	2	1	-2	x	x
COc1ccc2cc(C(=O)C3CCCN(C(=O)c4cnccn4)C3)ccc2c1 (centres undefined)	-1	1	-1	1	-6	x	x
CC(C)n1c(SCC(=O)Nc2nc3c(s2)CCCC3)nc2c1c(=O)n(C)c(=O)n2C	60*	0	3	-3	-10	36	40*
CC1(C)CC(=O)C(C=Nc2ccc(O)c(N=CC3=C(O)CC(C)(C)CC3=O)c2)=C(O)C1	19	-1	12	5	-7	x	x
O=C(Cc1ccccc1)NS(=O)(=O)c1ccc(N=NN2CCOCC2)cc1	87*	4	-2	-3	13	-14	x
O=C(NC1c2ccccc2-c2ccccc21)N1CCOCC1	50*	1	-3	-3	-5	15	x
C=C(C)CN1CCN(c2c(CCC#N)c(C)c(C#N)c3nc4ccccc4n23)CC1	74*	1	-3	0	-3	24	x
Cc1ccccc1Cc1c(C)nc2c(C(=O)NCc3ccc4c(c3)OCO4)cnn2c1C	-5	4	0	1	-1	x	x
O=C(Nc1cccc(Cl)c1)Nc1nnc(CSCCOc2ccc(Cl)cc2)s1	99*	0	12	23	-1	90*	23
NC(=O)CC(NC(=O)Cc1cccc2ccccc12)c1ccc(NC2CCN(Cc3ccccc3)CC2)c([N+](=O)[O-])c1 (centres undefined)	55*	15	-1	1	15	14	x
COc1ccc(-c2ccc(C#N)c(OC(=O)c3c(Cl)cccc3Cl)n2)cc1	64*	11	-1	-3	-6	28	x
O=c1cc(Nc2ccc3c(c2)OCCO3)[nH]c(=O)n1-c1ccc(Br)cc1	55*	-7	-1	3	-4	6	x
CC(C)n1nc(C(=O)Nc2nc3ccc(S(C)(=O)=O)cc3s2)c2ccccc2c1=O	91*	-3	11	5	2	57*	82*
CN(Cc1ccc([N+](=O)[O-])cc1)c1ccccc1	x	-4	x	x	0	x	x
CCCS(=O)(=O)c1cnc(C2COc3ccccc3O2)nc1N (centres undefined)	82*	4	-9	-11	0	85*	48*
CCCCC(=O)NC(c1ccc(OC)cc1)c1ccc2cccnc2c1O (centres undefined)	x	0	x	x	7	x	x
Cc1ccc(OCC(=O)NNC(=O)C(C)Sc2ncnc3sc(C)c(C)c23)cc1 (centres undefined)	9	-3	-3	0	-9	x	x
O=C(c1ccc(COc2ccc3c(c2)CCC3)o1)N1CCN(c2ccccc2)CC1	11	0	-4	2	10	x	x
SMILES	Mdm2-MdmX inh	Exocytosis inh	XBP1 UPR activ	CHOP UPR activ	ABHD5 PLIN5 PPI	Mdm2 MdmX conf	FLuc counter
Cc1cc2nc(-c3ccco3)c(CC(C)(C)C)n2c(C)c1Br	x	0	x	x	10	x	x
COc1ccc(-c2nc3cnccn3c2Nc2ccc3c(c2)OCO3)cc1	53*	15	-1	3	5	6	x
COc1cc(OC)c(OC)cc1/C=N/Nc1ncnc2c1[nH]c1ccccc12	84*	5	11	-1	-12	55*	12
C/C(=N\NC(=O)c1ccc(CN2CCc3ccccc3C2)cc1)c1ccccc1O	55*	2	-3	0	-2	65*	85*
CCCCc1ccc(-c2nc(N)n[nH]2)cc1	-35	1	6	6	-7	x	x
Cc1ccc(-n2nc(C)c(C3(O)C(=O)N(C(C)C)c4ccccc43)c2N)cc1 (centres undefined)	12	-2	-4	1	-1	x	x
Cc1ccc(C)c(Cn2nnc3c(=O)[nH]c(C(=O)NCc4ccco4)nc32)c1	-1	-2	-2	0	-1	x	x
COc1ccc(OC)c(NC(=O)CC2C(=O)NCCN2C(=O)Nc2cccc(Cl)c2)c1 (centres undefined)	6	-1	-1	-1	8	x	x
O=[N+]([O-])c1cc(S(=O)(=O)Nc2ccccc2)ccc1-n1nnc2ccccc21	26	2	-3	-2	-6	x	x
Cc1cccc(N(C)S(=O)(=O)c2ccc(-c3cc(C)no3)s2)c1	65*	17	5	2	-4	51*	89*
COc1ccc2c(c1)c(=O)oc1cc(OCC(=O)NC3CC3)ccc12	53*	5	-2	3	-4	-18	x
CC(C)Cn1c(=O)c(C(=O)Nc2ccccc2S(N)(=O)=O)c(O)c2ccccc21	63*	-1	8	0	1	60*	26
COc1ccc(-c2nnc(Sc3nc4ccccc4o3)c3ccccc23)cc1	66*	9	-1	0	21	42*	68*
CCCC(=O)Nc1ccc2c(c1)nc1n2CCOC1	-29	9	3	2	9	x	x
O=C1CCCc2nc3c(cc21)C(O)Oc1ccccc1-3 (centres undefined)	-3	-2	2	0	-1	x	x
Cc1cc(=O)oc2cc(OCC(=O)N3CC(C)OC(C)C3)ccc12 (centres undefined)	14	x	-3	0	x	x	x
COC(=O)COc1ccc(/C=N/NC(=O)c2ccc(N(Cc3ccccc3)S(C)(=O)=O)cc2)cc1	61*	29	-3	-1	-5	22	x
